The source of these data is paper PMC7115694 (European Journal of Medicinal Chemistry, 2010).

Broadly, the EC50 is the concentration that produces a half-maximal response.

Holding throughout (type): cell-based
Data set [1] deals with Para-influenza-3 virus. As to the kind of experiment: organism not typed. The conditions noted are these: Vero, read-out: EC50 Para-influenza-3 virus.
Data set [2] relates to Reovirus-1. Description: organism not typed. Conditions: Vero, read-out: EC50 Reovirus-1.
Data set [3] concerns S. aureus, B. subtilis and E. coli. As to the kind of experiment: Average antibacterial activity. Conditions: average antibacterial activity (pMICsa + pMICbs + pMICec)/3.
Data set [4] concerns S. aureus, B. subtilis, E. coli, C. albicans and A. niger. As to the kind of experiment: Average antimicrobial activity. Conditions: mean of five pMIC values.
Data set [5] relates to HEL cells. As to the kind of experiment: Cytotoxicity in uninfected cell cultures. Conditions: microscopically detectable alteration of cell morphology. In a few lines:
(§1)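 Uninfected cell cultures are exposed to serial dilutions of test compound in parallel with the virus cytopathicity assays. Cells are examined microscopically. Minimum cytotoxic concentration is the lowest concentration causing a microscopically detectable alteration of normal cell morphology.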

Data set [6] concerns Vero cells. As to the kind of experiment: Cytotoxicity in uninfected cell cultures. The conditions noted are these: cell morphology. In a few lines: as §1
For data set [7], the system named is C. albicans and A. niger. As to the kind of experiment: Average antifungal activity. Conditions: average antifungal activity (pMICca + pMICan)/2.
Data set [8] concerns Aspergillus niger. As to the kind of experiment: MIC by tube dilution method. Conditions: observed, A. niger, 25 °C 7 d.
Data set [9] concerns Candida albicans. Description: MIC by tube dilution method. Conditions: observed, C. albicans, 37 °C 48 h.
The subject of data set [10] is Escherichia coli. As to the kind of experiment: MIC by tube dilution method. The conditions noted are these: observed, E. coli, 37 °C 24 h. The method in brief: (§2)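 Test compound is diluted in double strength nutrient broth (I.P.) by tube dilution, with ciprofloxacin as reference. Samples incubated at 37 °C for 24 h. MIC is the lowest concentration inhibiting microbial growth, transformed into pMIC for analysis.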

Data set [11] has as its system Bacillus subtilis. As to the kind of experiment: MIC by tube dilution method. The conditions noted are these: observed, B. subtilis, 37 °C 24 h. The method in brief:
as §2

Data set [12] deals with HeLa cells. Description: Cytotoxicity in uninfected cell cultures. Conditions: cell morphology. In a few lines:
as §1

The subject of data set [13] is Staphylococcus aureus. Description: MIC by tube dilution method. Conditions: observed, S. aureus, 37 °C 24 h.
The test system of data set [14] is Feline Herpes virus. Description: organism not typed. Conditions: for EC50: CRFK, read-out: EC50 Feline Corona Virus.
Data set [15] concerns B. subtilis. Description: Minimum bactericidal concentration. Conditions: static when MBC 3-fold higher than MIC.
The test system of data set [16] is S. aureus. Description: Minimum bactericidal concentration. The conditions noted are these: static when MBC 3-fold higher than MIC.
The subject of data set [17] is Coxsackie virus B4. As to the kind of experiment: microbe, parasite or virus in culture. Conditions: Enterovirus B, B4, HeLa, read-out: EC50 Coxsackie virus B4 visual CPE score.
Data set [18] concerns Sindbis virus. As to the kind of experiment: microbe, parasite or virus in culture. Conditions: Vero, read-out: EC50 Sindbis virus.
Data set [19] relates to Punta Toro virus. As to the kind of experiment: microbe, parasite or virus in culture. The conditions noted are these: Vero, read-out: EC50 Punta Toro virus.
The subject of data set [20] is Feline Corona virus (FIPV). Conditions: CRFK cell cultures, MTS assay. A general note: Tetrazolium assays rely on reduction of a dye to a coloured formazan, in cell work by metabolically active cells.

On to `Cc1ccc(C(=O)n2c(-c3ccc(S(=O)(=O)O)cc3)nc3ccccc32)cc1` [Compound 11], for which the EC50 in [1], in data set [2] and in [14] was over 100 mg/L throughout. Besides, the pMICab in data set [3] is reported as 2.05. The molecule also showed a pMICam in data set [4] of 1.71. The Minimum cytotoxic concentration in [5] and in data set [6] was over 100 µg/mL throughout. Moreover, the pMICaf in data set [7] turned out to be 1.20. For the same molecule, in data set [8], the pMICan amounted to 0.89. This molecule also gave a pMICca in [9] of 1.50. In data set [10], this molecule returned a pMICec of 2.10. Moreover, in [11], the pMICbs was 1.95. Also, in [12], the “Cytotoxicity Minimum cytotoxic concentration” value is over 100 µg/mL. Besides, in [13], the pMICsa was 2.10. For the same molecule, the “bacteriostatic/bactericidal action against B. subtilis” value in data set [15] was “active bacteriocidal agents”.

As for `CCCCC(=O)n1c(-c2ccc(S(=O)(=O)O)cc2)nc2ccccc21` [Compound 17], the EC50 in data set [1], in data set [2] and in data set [14] was over 100 mg/L in each case. The pMICab in data set [3] came to 1.76. For the same molecule, the pMICam in data set [4] was 1.58. The Minimum cytotoxic concentration in data set [5] and in data set [6] was over 100 µg/mL throughout. In addition, the pMICaf in data set [7] is 1.31. This molecule also had a pMICan in data set [8] of 1.16. In addition, the pMICca in [9] worked out at 1.46. In addition, the pMICec in data set [10] turned out to be 1.76. Besides, the pMICbs in data set [11] is 1.76. Also, in data set [12], the “Cytotoxicity Minimum cytotoxic concentration” value is over 100 µg/mL. This molecule also gave a pMICsa in [13] of 1.76. Also, the “bacteriostatic/bactericidal action against B. subtilis” value in data set [15] was “active bacteriocidal agents”. Besides, the “bacteriostatic/bactericidal action against S. aureus” value in [16] is reported as “active bacteriocidal agents”.

Consider `Nc1ncnc2c1ncn2C[C@H](O)CO` [(S)-DHPA], for which the EC50 in [1], in data set [2], in data set [17], in data set [18] and in [19] was over 250 µM throughout. This molecule came in with a Minimum cytotoxic concentration in [6] of over 250 µM. In addition, the “Cytotoxicity Minimum cytotoxic concentration” value in data set [12] was over 250 µM.

B1: UDA (protein, UniProt P11218 24-372, looked up)
Lectin/endochitinase 1: QRCGSQGGGGTCPALWCCSIWGWCGDSEPYCGRTCENKCWSGERSDHRCGAAVGNPPCGQDRCCSVHGWCGGGNDYCSGSKCQYRCSSSVRGPRVALSGNSTANSIGNVVVTEPLFDQMFSHRKDCPSQGFYSYHSFLVAAESFPAFGTIGDVATRKREVAAFLAHISQATSGERSDVENPHAWGLCHINTTTVTENDFCTSSDWPCAAGKKYSPRGPIQLTHNFNYGLAGQAIGEDLIQNPDLVEKDPIISFKTALWFWMSQHDNKPSCHDIVLNANSAANRIPNKGVIGNIISRAFGHDDFAVRSSSIGFYKRYCDMLGVSYGHDLKYWFDNTPSSEFQRIQMRVAA
As to B1, the “EC50 Feline Corona Virus” value in [14] (CRFK cell cultures, MTS assay) was found to be 0.4 mg/L. Moreover, the “EC50 Feline Herpes Virus (FIPV)” value in data set [20] turned out to be 1.5 mg/L.
